In ChEMBL document CHEMBL4665760, “Rational Design and Synthesis of Methyl-β-d-galactomalonyl Phenyl Esters as Potent Galectin-8N Antagonists” (J Med Chem, 2020):
pKd: −log10 of the molar value. Values belong to the molecule of their own block, whether it stands above or below them. Activity calls are given as the source filed them. The calls are words filed in the database; no cut-off is given here.

What was measured:
Galectin-8 = target: T1, Galectin-8 (Homo sapiens, UniProt O00214); assay: Binding affinity to N-terminal domain of human galectin-8 (8-154 residues) by ITC assay
T1 sequence (O00214 whole entry): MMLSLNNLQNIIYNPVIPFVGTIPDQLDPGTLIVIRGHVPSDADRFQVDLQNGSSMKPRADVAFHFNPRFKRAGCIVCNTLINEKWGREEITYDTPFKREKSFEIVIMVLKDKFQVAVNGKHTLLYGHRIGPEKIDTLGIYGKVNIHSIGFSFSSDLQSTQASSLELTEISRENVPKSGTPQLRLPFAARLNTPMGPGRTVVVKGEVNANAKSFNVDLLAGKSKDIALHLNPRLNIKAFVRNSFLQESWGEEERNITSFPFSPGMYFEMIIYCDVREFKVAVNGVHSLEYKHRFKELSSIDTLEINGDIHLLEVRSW
Summary of the method: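 Untagged galectin-8N (residues 8-154) was expressed in bacteria (IPTG induction 4 h, room temperature) and purified on lactosyl-Sepharose at 4 °C. Protein and ligand were in 20 mM Tris pH 7.5, 100 mM NaCl, 4 mM BME, 5% DMSO and degassed. Ligand (0.5 or 1 mM) was titrated into 100 µM protein over 20-25 × 2.5 µl injections, 150 s apart, at 298 K. Blank-corrected data were fitted to an independent-site model for Kd.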

[1] = target: T2, Galectin-8 (Homo sapiens) (UniProt O00214); assay: Antagonist activity at galectin-8 in human SUM159PT cells assessed as reduction in galectin-8-induced IL-1beta mRNA expression at 500 uM incubated for 24 hrs by real-time PCR analysis; assay type: cell-based
T2 sequence (whole entry): T1 sequence (O00214 whole entry)
Summary of the method: (§1)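 SUM159 triple-negative breast cancer cells grown in RPMI with 10% FBS and penicillin/streptomycin at 37 °C, 5% CO2. Cells seeded at 50000 cells/cm², then incubated 24 h with compound at 500 µM, with or without 50 nM galectin-8. Means ± SEM from experiments done in duplicates.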

[2] = target: T2, Galectin-8 (Homo sapiens); assay: Antagonist activity at galectin-8 in human SUM159PT cells assessed as reduction in galectin-8-induced IL-8 mRNA expression at 1 uM incubated for 24 hrs by real-time PCR analysis; assay type: cell-based; conditions: filed as antagonist
Summary of the method: (§2)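 SUM159 triple-negative breast cancer cells in RPMI/10% FBS at 37 °C, 5% CO2, seeded at 50000 cells/cm². Galectin-8 (50 nM) stimulated, with or without compound. Dose-response run at 1, 10, 100 and 500 µM.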

[3] = target: T2, Galectin-8 (Homo sapiens); assay: Antagonist activity at galectin-8 in human SUM159PT cells assessed as reduction in galectin-8-induced IL-8 mRNA expression at 500 uM incubated for 24 hrs by real-time PCR analysis; assay type: cell-based; summary of the method: as §1
[4] = target: T2, Galectin-8 (Homo sapiens); assay: Antagonist activity at galectin-8 in human SUM159PT cells assessed as reduction in galectin-8-induced IL-6 mRNA expression at 1 uM incubated for 24 hrs by real-time PCR analysis; assay type: cell-based; conditions: filed as antagonist; summary of the method: as §2
[5] = target: T2, Galectin-8 (Homo sapiens); assay: Antagonist activity at galectin-8 in human SUM159PT cells assessed as reduction in galectin-8-induced IL-6 mRNA expression at 500 uM incubated for 24 hrs by real-time PCR analysis; assay type: cell-based; summary of the method: as §1
[6] = target: T2, Galectin-8 (Homo sapiens); assay: Potency index, ratio of Kd for lactose to Kd for test compound for binding affinity to N-terminal domain of human galectin-8 (8-154 residues) by ITC assay; conditions: filed as antagonist

SMILES: COc1cc(OC)cc(OC(=O)CC(=O)O[C@H]2[C@@H](O)[C@@H](CO)O[C@@H](OC)[C@@H]2O)c1
pKd (Galectin-8): 4.96

SMILES: CO[C@@H]1O[C@H](CO)[C@H](O)[C@H](OC(=O)CC(=O)Oc2ccccc2)[C@H]1O
pKd (Galectin-8): 4.89

SMILES: CO[C@@H]1O[C@H](CO)[C@H](O)[C@H](OC(=O)CC(=O)Oc2ccc(Cl)cc2Cl)[C@H]1O
pKd (Galectin-8): 4.92

SMILES: COC(=O)CC(=O)O[C@H]1[C@@H](O)[C@@H](CO)O[C@@H](OC)[C@@H]1O
pKd (Galectin-8): 4.60
Antagonist activity [1]: inactive
inhibition [3]: inactive
inhibition [5]: inactive

SMILES: COc1ccc(OC(=O)CC(=O)O[C@H]2[C@@H](O)[C@@H](CO)O[C@@H](OC)[C@@H]2O)cc1
pKd (Galectin-8): 5.02

SMILES: CO[C@@H]1O[C@H](CO)[C@H](O)[C@H](OC(=O)CC(=O)O)[C@H]1O
pKd (Galectin-8): 4.47
Antagonist activity [1]: inactive
inhibition [3]: inactive
inhibition [5]: inactive

The next molecules have a higher pKd (Galectin-8) than those just listed; values first:

pKd (Galectin-8): 5.04
Antagonist activity ([1]; filed as antagonist): Active
inhibition [2]: Active
inhibition ([3]; filed as antagonist): Active
inhibition [4]: Active
inhibition ([5]; filed as antagonist): Active
SMILES: CO[C@@H]1O[C@H](CO)[C@H](O)[C@H](OC(=O)CC(=O)OCc2ccccc2)[C@H]1O

pKd (Galectin-8): 5.24
Antagonist activity ([1]; filed as antagonist): Active
Ratio [6]: 7
inhibition [2]: Active
inhibition ([3]; filed as antagonist): Active
inhibition [4]: Active
inhibition ([5]; filed as antagonist): Active
SMILES: CO[C@@H]1O[C@H](CO)[C@H](O)[C@H](OC(=O)CC(=O)Oc2ccc(F)cc2)[C@H]1O

pKd (Galectin-8): 5.64
SMILES: CC(=O)N[C@H]1[C@H]([C@H](O)[C@H](O)CO)O[C@@](O[C@H]2[C@@H](O)[C@@H](CO)O[C@@H](O[C@H]3[C@H](O)[C@@H](O)[C@H](O)O[C@@H]3CO)[C@@H]2O)(C(=O)O)C[C@@H]1O
